From ChEMBL document CHEMBL1142636 (2000)
Values after ≈ are worked out from the molar mass of the structure shown.

How the values were obtained:
NCI-H226 = experiment: Growth inhibition of human NCI-H226 cells; format: functional
UO-31 = experiment: Growth inhibition of human UO31 cells; format: functional
In short: (§1)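 Tested at the NCI in its human disease-oriented in vitro screen of 60 tumour cell lines, following the Monks et al. methods. Activity is expressed as GI50, given as log molar values.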

TK-10 = experiment: Growth inhibition of human TK10 cells; format: functional; in short: as §1
SN12C = experiment: Growth inhibition of human SN12C cells; format: functional; in short: as §1
ACHN = experiment: Growth inhibition of human ACHN cells; format: functional
786-0 = experiment: Growth inhibition of human 786-0 cells; format: functional
SK-OV-3 = experiment: Growth inhibition of human SK-OV-3 cells; format: functional; in short: as §1
[1] = Growth inhibition of human OVACR8 cells; format: functional
[2] = Growth inhibition of human OVACR5 cells; format: functional
[3] = Growth inhibition of human […] cells; format: functional
IGROV-1 = experiment: Growth inhibition of human IGROV1 cells; format: functional
UACC-62 = experiment: Growth inhibition of human UACC62 cells; format: functional; in short: as §1
SK-MEL-5 = experiment: Growth inhibition of human SK-MEL-5 cells; format: functional; conditions: for EC50: read-out: ED50 (the source's name); in short: as §1
SK-MEL-28 = experiment: Growth inhibition of human SK-MEL-28 cells; format: functional; in short: as §1
SK-MEL-2 = experiment: Growth inhibition of human SK-MEL-2 cells; format: functional; in short: as §1
M19-MEL = experiment: Growth inhibition of human M19-MEL cells; format: functional
M14 = experiment: Growth inhibition of human M14 cells; format: functional
Malme-3M = experiment: Growth inhibition of human MALME-3M cells; format: functional
LOX IMVI = experiment: Growth inhibition of human LOX IMVI cells; format: functional
XF498 = experiment: Growth inhibition of human XF498 cells; format: functional; in short: as §1
U-251 = experiment: Growth inhibition of human U251 cells; format: functional; in short: as §1
SNB-75 = experiment: Growth inhibition of human SNB75 cells; format: functional; in short: as §1
SNB-19 = experiment: Growth inhibition of human SNB19 cells; format: functional; in short: as §1
SF-539 = experiment: Growth inhibition of human SF539 cells; format: functional; in short: as §1
SF-268 = experiment: Growth inhibition of human SF268 cells; format: functional; in short: as §1
SW-620 = experiment: Growth inhibition of human SW620 cells; format: functional; in short: as §1
KM-20L2 = experiment: Growth inhibition of human KM20L2 cells; format: functional
KM12 = experiment: Growth inhibition of human KM12 cells; format: functional
HT-29 = experiment: Growth inhibition of human HT29 cells; format: functional
HCT-15 = experiment: Growth inhibition of human HCT15 cells; format: functional
HCT-116 = experiment: Growth inhibition of human HCT116 cells; format: functional
HCC 2998 = experiment: Growth inhibition of human HCC2998 cells; format: functional
DLD-1 = experiment: Growth inhibition of human DLD1 cells; format: functional
COLO 205 = experiment: Growth inhibition of human COLO205 cells; format: functional; conditions: for EC50: read-out: ED50 (the source's name)
DMS-273 = experiment: Growth inhibition of human DMS273 cells; format: functional
[4] = Growth inhibition of human DMS144 cells; format: functional
[5] = Growth inhibition of human LXFL529 cells; format: functional; conditions: LXFL 529
NCI-H522 = experiment: Growth inhibition of human NCI-H522 cells; format: functional
NCI-H460 = experiment: Growth inhibition of human NCI-H460 cells; format: functional
NCI-H322M = experiment: Growth inhibition of human NCI-H322M cells; format: functional
HOP-92 = experiment: Growth inhibition of human HOP92 cells; format: functional
HOP-62 = experiment: Growth inhibition of human HOP62 cells; format: functional
A549 = experiment: Growth inhibition of human A549 cells; format: functional
SR = experiment: Growth inhibition of human SR cells; format: functional; in short: as §1
[6] = Growth inhibition of human RPMI8266 cells; format: functional
MOLT-4 = experiment: Growth inhibition of human MOLT4 cells; format: functional
K562 = experiment: Growth inhibition of human K562 cells; format: functional
[7] = Growth inhibition of human HL60(TB) cells; format: functional, HL-60(TB); conditions: HL-60
CCRF-CEM = experiment: Growth inhibition of human CCRF-CEM cells; format: functional
KB = experiment: Growth inhibition of human KB cells; format: functional; conditions: read-out: ED50 (the source's name)
In short: (§2)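 In-house cytotoxicity assay following an NCI protocol, run on a panel of human tumour lines: KB nasopharyngeal epidermoid carcinoma and HCT-8 ileocecal adenocarcinoma. Potency is reported as ED50 in µg/mL.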

HCT-8 = experiment: Growth inhibition of human HCT8 cells; format: functional; conditions: read-out: ED50 (the source's name); in short: as §2
RXF 393 = experiment: Growth inhibition of human […] cells; format: functional
[8] = Growth inhibition of human OVACR4 cells; format: functional

## COc1cc(CO)cc2c1[nH]c1ccccc12 [KOENOLINE]
NCI-H226
  GI50: 1.74 µM
NCI-H226; read-out: pTGI
  TGI: 5.25 µM

## COc1cc(Cc2c(C)cc(OC)c3[nH]c4ccccc4c23)cc2c1[nH]c1ccccc12
UO-31
  GI50: 6.03 µM
TK-10
  GI50: 12 µM
SN12C
  GI50: 6.46 µM
ACHN
  GI50: 4.68 µM
786-0
  GI50: 5.37 µM
SK-OV-3
  GI50: 8.71 µM
[1]
  GI50: 4.57 µM
[2]
  GI50: 5.01 µM
[3]
  GI50: 5.37 µM
IGROV-1
  GI50: 9.12 µM
UACC-62
  GI50: 5.62 µM
SK-MEL-5
  GI50: 3.98 µM
SK-MEL-28
  GI50: 8.71 µM
SK-MEL-2
  GI50: 3.98 µM
M19-MEL
  GI50: 9.77 µM
M14
  GI50: 5.13 µM
Malme-3M
  GI50: 4.47 µM
LOX IMVI
  GI50: 3.89 µM
XF498
  GI50: 6.03 µM
U-251
  GI50: 5.01 µM
SNB-75
  GI50: 5.75 µM
SNB-19
  GI50: 5.89 µM
SF-539
  GI50: 4.57 µM
SF-268
  GI50: 6.92 µM
SW-620
  GI50: 8.13 µM
KM-20L2
  GI50: 5.25 µM
KM12
  GI50: 5.37 µM
HT-29
  GI50: 7.76 µM
HCT-15
  GI50: 6.92 µM
HCT-116
  GI50: 9.12 µM
HCC 2998
  GI50: 5.37 µM
DLD-1
  GI50: 8.91 µM
COLO 205
  GI50: 12 µM
DMS-273
  GI50: 7.59 µM
[4]
  GI50: 10.5 µM
[5]
  GI50: 4.17 µM
NCI-H522
  GI50: 5.01 µM
NCI-H460
  GI50: 5.13 µM
NCI-H322M
  GI50: 7.24 µM
NCI-H226
  GI50: 4.68 µM
HOP-92
  GI50: 7.59 µM
HOP-62
  GI50: 5.5 µM
A549
  GI50: 5.75 µM
SR
  GI50: 7.76 µM
[6]
  GI50: 10 µM
MOLT-4
  GI50: 5.75 µM
K562
  GI50: 7.24 µM
[7]
  GI50: 7.94 µM
CCRF-CEM
  GI50: 8.51 µM

## CC1=CC(=O)c2c([nH]c3ccc(C)cc23)C1=O
SK-MEL-5
  EC50: 5.29 µg/mL (≈ 23.5 µM)
COLO 205
  EC50: 3.2 µg/mL (≈ 14.2 µM)
KB
  EC50: 4.6 µg/mL (≈ 20.4 µM)
HCT-8
  EC50: 5.47 µg/mL (≈ 24.3 µM)

## CC(C)=CCCC1(C)C=Cc2c(ccc3c2[nH]c2cc(O)c(C)cc23)O1 (centres undefined)
TK-10
  GI50: 16.6 µM
SN12C
  GI50: 4.68 µM
RXF 393
  GI50: 5.25 µM
ACHN
  GI50: 6.76 µM
786-0
  GI50: 4.27 µM
[1]
  GI50: 3.8 µM
[2]
  GI50: 19.5 µM
[8]
  GI50: 7.94 µM
[3]
  GI50: 4.79 µM
UACC-62
  GI50: 9.33 µM
SK-MEL-5
  GI50: 4.9 µM
SK-MEL-2
  GI50: 6.46 µM
M19-MEL
  GI50: 6.92 µM
M14
  GI50: 3.89 µM
Malme-3M
  GI50: 5.25 µM
LOX IMVI
  GI50: 4.57 µM
U-251
  GI50: 4.57 µM
SNB-75
  GI50: 12.9 µM
SNB-19
  GI50: 25.1 µM
SF-539
  GI50: 4.57 µM
SF-268
  GI50: 5.01 µM
SW-620
  GI50: 4.68 µM
KM-20L2
  GI50: 5.25 µM
KM12
  GI50: 4.79 µM
HT-29
  GI50: 4.9 µM
HCT-15
  GI50: 5.01 µM
HCT-116
  GI50: 8.71 µM
HCC 2998
  GI50: 4.68 µM
DLD-1
  GI50: 8.91 µM
DMS-273
  GI50: 5.01 µM
[4]
  GI50: 7.08 µM
[5]
  GI50: 5.13 µM
NCI-H522
  GI50: 3.89 µM
NCI-H460
  GI50: 4.68 µM
NCI-H322M
  GI50: 6.61 µM
NCI-H226
  GI50: 7.08 µM
HOP-92
  GI50: 4.27 µM
HOP-62
  GI50: 4.79 µM
A549
  GI50: 6.61 µM
SR
  GI50: 5.5 µM
[6]
  GI50: 6.61 µM
MOLT-4
  GI50: 4.17 µM
K562
  GI50: 5.62 µM
[7]
  GI50: 9.55 µM
CCRF-CEM
  GI50: 5.01 µM

## CC1=CC(=O)c2c([nH]c3ccc(Cl)cc23)C1=O
SK-MEL-5
  EC50: 5.5 µg/mL (≈ 22.4 µM)
COLO 205
  EC50: 4.42 µg/mL (≈ 18 µM)
KB
  EC50: 3.52 µg/mL (≈ 14.3 µM)
HCT-8
  EC50: 5.5 µg/mL (≈ 22.4 µM)
